Published values from different studies.
Compare with care: the assays were run in different laboratories.
MET: Hepatocyte growth factor receptor (MET, Homo sapiens, UniProt P08581)
MET Y1235D: Hepatocyte growth factor receptor (MET, Homo sapiens, UniProt P08581, Y1235D)
MET M1250T: Hepatocyte growth factor receptor (MET, Homo sapiens, UniProt P08581, M1250T)

SMILES | target | read-out | technique | concentration | remaining binding [%]
CN(C)c1ncc(F)c(-c2cnn3ncccc23)n1 | MET | binding |  | 1 µM | 97
COc1cnc(Nc2cccc(S(N)(=O)=O)c2)nc1N1CCN(c2ccccc2)CC1 | MET Y1235D | binding | competition with immobilised ligand | 1 µM | 100
F[C@@H]1CCN(c2nccc(-c3cnn4ncccc34)n2)C1 | MET Y1235D | binding |  | 1 µM | 100
CCCCN(CCCC)C(=O)CN1C[C@H](c2cc(OC)c3c(c2)OCO3)[C@@H](C(=O)O)[C@@H]1CC(C)(C)CCC | MET Y1235D | cell-free assay | competition with immobilised ligand | 1 µM | 100
c1cnn2ncc(-c3ccnc(N4CCC45COC5)n3)c2c1 | MET | binding |  | 1 µM | 83
Nc1ncc2c(n1)-c1c([nH]c3ccc(C#CC4CC4)cc13)CCCC2 | MET | binding | competition with immobilised ligand | 1 µM | 100
COc1ncc2cc3ccccc3nc2c1C#N | MET Y1235D | cell-free assay | competition with immobilised ligand | 5 µM | 80
O=C(c1ccc(Nc2ncc(Cl)c(-c3ccc(Cl)s3)n2)cc1)N1CCC(N2CCCC2)CC1 | MET | binding | competition with immobilised ligand | 1 µM | 6.9
C[C@@H]1CN(c2ccc3ncc(-c4ccc5[nH]nc(C6CC6)c5c4)n3n2)C[C@H](C)O1 | MET | binding | competition with immobilised ligand | 50 nM | 89
Cc1nc(N2CC[C@@H](O)C2)ncc1-c1cc(C(F)(F)F)cc2[nH]ncc12 | MET | cell-free assay | competition with immobilised ligand | 1 µM | 100
O=C(NCCCN1CCOCC1)c1ccc(Nc2nccc(-c3cc4ccccc4s3)n2)cc1 | MET M1250T | binding | competition with immobilised ligand | 1 µM | 69
c1cncc(-c2cccc(Nc3nccc(NC4CCCCC4)n3)c2)c1 | MET Y1235D | binding | competition with immobilised ligand | 10 µM | 73
Cn1cc(Cl)c2c(Oc3c(F)cc(Nc4cc(Cl)nc(N)n4)cc3F)ccnc21 | MET Y1235D | cell-free assay | competition with immobilised ligand | 0.1 µM | 91
CCN1CCN(Cc2ccc(C(=O)Nc3ccc(C)c(Oc4ccc5c(c4)CC(=O)N5)c3)cc2C(F)(F)F)CC1 | MET Y1235D | binding | competition with immobilised ligand | 1 µM | 100
CN(C)c1nccc(-c2cnn3ncccc23)n1 | MET M1250T | binding |  | 1 µM | 100
C[C@H](c1ccc(F)cc1)N(Cc1cccc(C(=O)O)c1)C(=O)c1cnc2ccccc2c1 | MET M1250T | cell-free assay | competition with immobilised ligand | 1 µM | 93
O=C(c1ccc(Nc2ncc(Cl)c(-c3cc4ccccc4s3)n2)cc1)N1CCC(N2CCCC2)CC1 | MET Y1235D | binding | competition with immobilised ligand | 1 µM | 44

SMILES | target | read-out | technique | concentration | remaining binding [%]
CC(=O)N1CCC(c2ccc(C(=O)NC3=NCCN3)cc2C(F)(F)F)CC1 | MET M1250T | cell-free assay | competition with immobilised ligand | 1 µM | 84
COC(=O)Nc1nc2ccc(C(=O)c3ccccc3)cc2[nH]1 | MET | cell-free assay | competition with immobilised ligand | 10 µM | 32
O=C(NCCCN1CCOCC1)c1ccc(Nc2ncc(Cl)c(-c3ccc(Cl)s3)n2)cc1 | MET | binding | competition with immobilised ligand | 1 µM | 37
COc1cnc(Nc2cccc(S(N)(=O)=O)c2)nc1N1CCN(c2ccccc2)C(=O)C1 | MET | binding | competition with immobilised ligand | 1 µM | 100
C[C@H](NC(=O)c1cnc2n1[C@](C)(Cc1ccc(C#N)cc1)C(=O)N2c1cc(Cl)c(F)c(Cl)c1)C(=O)NC1(c2ccccn2)CC1 | MET | cell-free assay | competition with immobilised ligand | 1 µM | 100
COc1ccnn2ncc(-c3ccnc(N(C)C)n3)c12 | MET | binding |  | 1 µM | 92
O=C(Nc1c[nH]nc1C(=O)NC1CCNCC1)c1cc(F)cc(F)c1 | MET M1250T | binding | competition with immobilised ligand | 1 µM | 100
CN1CCN(c2ccc(Nc3nccc(-c4ccccc4)n3)cc2C(F)(F)F)CC1 | MET Y1235D | binding |  | 10 µM | 21
O=C(NCCCC1CCCCC1)c1ccc(CNC(=O)c2cnn(-c3ccccc3)c2C(F)(F)F)cc1 | MET Y1235D | cell-free assay | competition with immobilised ligand | 0.1 µM | 100
Cc1cnc(Nc2ccc(C(=O)N3CCC(N4CCCC4)CC3)cc2)nc1-c1cc2ccccc2s1 | MET Y1235D | binding | competition with immobilised ligand | 1 µM | 72
C[C@@H]1CCN(c2nccc(-c3cnn4ncccc34)n2)C1 | MET M1250T | binding |  | 1 µM | 98
CCS(=O)(=O)c1cc2cc(C[C@](O)(CC(C)(C)c3ccc(F)cc3C(N)=O)C(F)(F)F)[nH]c2cn1 | MET | cell-free assay | competition with immobilised ligand | 1 µM | 98
CNC(=O)[C@@H]1CC[C@@H](n2c(-c3ccc4cnccc4c3)nc3ccc(C(=O)NCc4cccc(C(N)=O)c4)cc32)C1 | MET M1250T | binding | competition with immobilised ligand | 1 µM | 100
O=C(NCC1CCOCC1)c1n[nH]cc1NC(=O)c1c(F)cccc1F | MET Y1235D | binding | competition with immobilised ligand | 1 µM | 97
O=C(c1ccc(Nc2nccc(-c3cc4ccccc4s3)n2)cc1)N1CCC(N2CCCC2)CC1 | MET M1250T | binding | competition with immobilised ligand | 1 µM | 68
N[C@@H]1CCN(c2nccc(-c3cnn4ncccc34)n2)C1 | MET | binding |  | 1 µM | 60
